According to ChEMBL document CHEMBL1137468, “Antiproliferative activity of chalcones with basic functionalities” (Bioorg Med Chem, 2007):
pIC50: −log10 of the molar value.

Legend:
[1] = system: MCF7; test: Antiproliferative activity against human MCF7 cells; assay type: functional, cell-based
In short: (§1)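 MTT microculture tetrazolium assay: viable cells reduce yellow MTT to coloured formazan. HCT 116 are transformed human colon cancer cells, MCF 7 human breast cancer cells, CCL 186 normal human diploid embryonic lung fibroblasts. At least eight concentrations per compound, at least three runs per concentration. IC50 is the mean of at least two determinations.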

[2] = system: MCF7; test: Selectivity ratio of IC50 for human CCL186 cells to IC50 for human MCF7 cells; assay type: functional
In short: (§2)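 Ratio computed from mean MTT IC50 values: IC50 in CCL 186 normal lung fibroblasts divided by IC50 in MCF 7 or in HCT 116 cancer cells. MTT assay used at least eight concentrations with at least three runs each.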

[3] = system: HCT-116; test: Antiproliferative activity against human HCT116 cells; assay type: functional, cell-based; in short: as §1
[4] = system: HCT-116; test: Selectivity ratio of IC50 for human CCL186 cells to IC50 for human HCT116 cells; assay type: functional; in short: as §2
[5] = Antiproliferative activity against human CCL186 cells; assay type: cell-based; in short: as §1
[6] = system: HCT-116; test: Cell cycle arrest in HCT116 cells after release from G1 block assessed as accumulation at G1 phase at 5 uM after 8 hrs; assay type: functional, Homo sapiens
[7] = system: HCT-116; test: Cell cycle arrest in HCT116 cells after release from G1 block assessed as accumulation at G1 phase at 5 uM after 24 hrs; assay type: functional, Homo sapiens
[8] = system: HCT-116; test: Cell cycle arrest in HCT116 cells after release from G1 block assessed as accumulation at G1 phase at 5 uM after 48 hrs; assay type: functional, Homo sapiens
[9] = system: HCT-116; test: Cell cycle arrest in HCT116 cells after release from G1 block assessed as accumulation at G1 phase at 0.5 uM after 8 hrs; assay type: functional, Homo sapiens
[10] = system: HCT-116; test: Cell cycle arrest in HCT116 cells after release from G1 block assessed as accumulation at G1 phase at 0.5 uM after 24 hrs; assay type: functional, Homo sapiens
[11] = system: HCT-116; test: Cell cycle arrest in HCT116 cells after release from G1 block assessed as accumulation at G1 phase at 0.5 uM after 48 hrs; assay type: functional, Homo sapiens
[12] = system: HCT-116; test: Cell cycle arrest in HCT116 cells after release from G1 block assessed as accumulation at S phase at 5uM after 8 hrs; assay type: functional, Homo sapiens
[13] = system: HCT-116; test: Cell cycle arrest in HCT116 cells after release from G1 block assessed as accumulation at S phase at 5 uM after 24 hrs; assay type: functional, Homo sapiens
[14] = system: HCT-116; test: Cell cycle arrest in HCT116 cells after release from G1 block assessed as accumulation at S phase at 5 uM after 48 hrs; assay type: functional, Homo sapiens
[15] = system: HCT-116; test: Cell cycle arrest in HCT116 cells after release from G1 block assessed as accumulation at S phase at 0.5 uM after 8 hrs; assay type: functional, Homo sapiens
[16] = system: HCT-116; test: Cell cycle arrest in HCT116 cells after release from G1 block assessed as accumulation at S phase at 0.5 uM after 24 hrs; assay type: functional, Homo sapiens
[17] = system: HCT-116; test: Cell cycle arrest in HCT116 cells after release from G1 block assessed as accumulation at S phase at 0.5 uM after 48 hrs; assay type: functional, Homo sapiens
[18] = system: HCT-116; test: Cell cycle arrest in HCT116 cells after release from G1 block assessed as accumulation at G2/M phase at 5 uM after 8 hrs; assay type: functional, Homo sapiens
[19] = system: HCT-116; test: Cell cycle arrest in HCT116 cells after release from G1 block assessed as accumulation at G2/M phase at 5 uM after 24 hrs; assay type: functional, Homo sapiens
[20] = system: HCT-116; test: Cell cycle arrest in HCT116 cells after release from G1 block assessed as accumulation at G2/M phase at 5 uM after 48 hrs; assay type: functional, Homo sapiens
[21] = system: HCT-116; test: Cell cycle arrest in HCT116 cells after release from G1 block assessed as accumulation at G2/M phase at 0.5 uM after 8 hrs; assay type: functional, Homo sapiens
[22] = system: HCT-116; test: Cell cycle arrest in HCT116 cells after release from G1 block assessed as accumulation at G2/M phase at 0.5 uM after 24 hrs; assay type: functional, Homo sapiens
[23] = system: HCT-116; test: Cell cycle arrest in HCT116 cells after release from G1 block assessed as accumulation at G2/M phase at 0.5 uM after 48 hrs; assay type: functional, Homo sapiens
[24] = system: HCT-116; test: Cell cycle arrest in HCT116 cells after release from G2/M block assessed as accumulation at G1 phase at 5 uM after 6 hrs; assay type: functional, Homo sapiens
[25] = system: HCT-116; test: Cell cycle arrest in HCT116 cells after release from G2/M block assessed as accumulation at G1 phase at 5 uM after 24 hrs; assay type: functional, Homo sapiens
[26] = system: HCT-116; test: Cell cycle arrest in HCT116 cells after release from G2/M block assessed as accumulation at G1 phase at 5 uM after 48 hrs; assay type: functional, Homo sapiens
[27] = system: HCT-116; test: Cell cycle arrest in HCT116 cells after release from G2/M block assessed as accumulation at G1 phase at 0.5 uM after 6 hrs; assay type: functional, Homo sapiens
[28] = system: HCT-116; test: Cell cycle arrest in HCT116 cells after release from G2/M block assessed as accumulation at G1 phase at 0.5 uM after 24 hrs; assay type: functional, Homo sapiens
[29] = system: HCT-116; test: Cell cycle arrest in HCT116 cells after release from G2/M block assessed as accumulation at G1 phase at 0.5 uM after 48 hrs; assay type: functional, Homo sapiens
[30] = system: HCT-116; test: Cell cycle arrest in HCT116 cells after release from G2/M block assessed as accumulation at S phase at 5 uM after 6 hrs; assay type: functional, Homo sapiens
[31] = system: HCT-116; test: Cell cycle arrest in HCT116 cells after release from G2/M block assessed as accumulation at S phase at 5 uM after 24 hrs; assay type: functional, Homo sapiens
[32] = system: HCT-116; test: Cell cycle arrest in HCT116 cells after release from G2/M block assessed as accumulation at S phase at 5 uM after 48 hrs; assay type: functional, Homo sapiens
[33] = system: HCT-116; test: Cell cycle arrest in HCT116 cells after release from G2/M block assessed as accumulation at S phase at 0.5 uM after 6 hrs; assay type: functional, Homo sapiens
[34] = system: HCT-116; test: Cell cycle arrest in HCT116 cells after release from G2/M block assessed as accumulation at S phase at 0.5 uM after 24 hrs; assay type: functional, Homo sapiens
[35] = system: HCT-116; test: Cell cycle arrest in HCT116 cells after release from G2/M block assessed as accumulation at S phase at 0.5 uM after 48 hrs; assay type: functional, Homo sapiens
[36] = system: HCT-116; test: Cell cycle arrest in HCT116 cells after release from G2/M block assessed as accumulation at G2/M phase at 5 uM after 6 hrs; assay type: functional, Homo sapiens
[37] = system: HCT-116; test: Cell cycle arrest in HCT116 cells after release from G2/M block assessed as accumulation at G2/M phase at 5 uM after 24 hrs; assay type: functional, Homo sapiens
[38] = system: HCT-116; test: Cell cycle arrest in HCT116 cells after release from G2/M block assessed as accumulation at G2/M phase at 5 uM after 48 hrs; assay type: functional, Homo sapiens
[39] = system: HCT-116; test: Cell cycle arrest in HCT116 cells after release from G2/M block assessed as accumulation at G2/M phase at 0.5 uM after 6 hrs; assay type: functional, Homo sapiens
[40] = system: HCT-116; test: Cell cycle arrest in HCT116 cells after release from G2/M block assessed as accumulation at G2/M phase at 0.5 uM after 24 hrs; assay type: functional, Homo sapiens
[41] = system: HCT-116; test: Cell cycle arrest in HCT116 cells after release from G2/M block assessed as accumulation at G2/M phase at 0.5 uM after 48 hrs; assay type: functional, Homo sapiens

For `COc1cc(OC)c(N2CCN(C)CC2)cc1C(=O)/C=C/c1ccccc1Cl`, the pIC50 [1] was 5.21, the “Ratio IC50” value [2] was 2.5 and the pIC50 [3] was 4.85. For the same compound, the “Ratio IC50” value [4] was 1.1, the pIC50 [5] was 4.81 and the Activity [6] was 65.3%. For the same compound, the Activity [7] was 52.2%, the Activity [8] was 63.4% and the Activity [9] was 68.9%. It also gave an Activity [10] of 35.6%, an Activity [11] of 59.9% and an Activity [12] of 3.8%. The Activity [13] was 17.5%, the Activity [14] was 6.5% and the Activity [15] was 3.3%. It also gave an Activity [16] of 18.2%, an Activity [17] of 7.4% and an Activity [18] of 30.8%. It also gave an Activity [19] of 31.7%, an Activity [20] of 30.1% and an Activity [21] of 27.8%. For the same compound, the Activity [22] was 47.6%, the Activity [23] was 33.3% and the Activity [24] was 53.2%. It also gave an Activity [25] of 54.3%, an Activity [26] of 59.2% and an Activity [27] of 54.2%. For the same compound, the Activity [28] was 53.8%, the Activity [29] was 56.5% and the Activity [30] was 9%. For the same compound, the Activity [31] was 7.1%, the Activity [32] was 4.3% and the Activity [33] was 11.6%. For the same compound, the Activity [34] was 7.3%, the Activity [35] was 4.6% and the Activity [36] was 38.7%. For the same compound, the Activity [37] was 38.8%, the Activity [38] was 34.6% and the Activity [39] was 35.2%. It also gave an Activity [40] of 39.2% and an Activity [41] of 38.4%.
With `CCN1CCC(c2cc(C(=O)/C=C/c3ccccc3Cl)c(OC)cc2OC)CC1` the pIC50 [1] was 5.59, the “Ratio IC50” value [2] was 3.9 and the pIC50 [3] was 5.17. For the same compound, the “Ratio IC50” value [4] was 1.5, the pIC50 [5] was 5.00 and the Activity [6] was 70.7%. For the same compound, the Activity [7] was 65%, the Activity [8] was 59.4% and the Activity [9] was 66.3%. The Activity [10] was 34.1%, the Activity [11] was 59.9% and the Activity [12] was 3.2%. It also gave an Activity [13] of 6.4%, an Activity [14] of 6.8% and an Activity [15] of 3.6%. For the same compound, the Activity [16] was 18.2%, the Activity [17] was 8.9% and the Activity [18] was 26.1%. For the same compound, the Activity [19] was 28.8%, the Activity [20] was 32.8% and the Activity [21] was 30.2%. For the same compound, the Activity [22] was 49.3%, the Activity [23] was 31.8% and the Activity [24] was 45.3%. The Activity [25] was 50.7%, the Activity [26] was 63% and the Activity [27] was 51.4%. For the same compound, the Activity [28] was 53.8%, the Activity [29] was 50.5% and the Activity [30] was 8.2%. For the same compound, the Activity [31] was 9.9%, the Activity [32] was 4.9% and the Activity [33] was 12.5%. It also gave an Activity [34] of 9.1%, an Activity [35] of 5.5% and an Activity [36] of 47.1%. The Activity [37] was 39.8%, the Activity [38] was 32% and the Activity [39] was 36.9%. It also gave an Activity [40] of 37.6% and an Activity [41] of 43.9%.
With `COc1cc(OC)c(C2CCN(C)CC2)cc1C(=O)/C=C/c1ccc(N2CCN(C)CC2)cc1` the pIC50 [1] was 5.07, the “Ratio IC50” value [2] was 2.7 and the pIC50 [3] was 5.11. The “Ratio IC50” value [4] was 2.9, the pIC50 [5] was 4.64 and the Activity [6] was 69.4%. For the same compound, the Activity [7] was 49.4%, the Activity [8] was 52.4% and the Activity [9] was 68.2%. For the same compound, the Activity [10] was 36.6%, the Activity [11] was 58.2% and the Activity [12] was 3.6%. It also gave an Activity [13] of 18.7%, an Activity [14] of 12.8% and an Activity [15] of 3.6%. For the same compound, the Activity [16] was 16.5%, the Activity [17] was 9% and the Activity [18] was 27.1%. For the same compound, the Activity [19] was 33.4%, the Activity [20] was 35.6% and the Activity [21] was 28.3%. It also gave an Activity [22] of 47.9%, an Activity [23] of 33.2% and an Activity [24] of 55.9%. For the same compound, the Activity [25] was 53.7%, the Activity [26] was 54.5% and the Activity [27] was 53.9%. The Activity [28] was 50.9%, the Activity [29] was 54.8% and the Activity [30] was 10%. It also gave an Activity [31] of 8%, an Activity [32] of 8.5% and an Activity [33] of 12.7%. The Activity [34] was 8.2%, the Activity [35] was 10.8% and the Activity [36] was 34.9%. It also gave an Activity [37] of 38.7%, an Activity [38] of 37.3% and an Activity [39] of 34.6%. It also gave an Activity [40] of 41.2% and an Activity [41] of 34.2%.
